Source: PubChem BioAssay
BaF3 parental = counter-screen for JAK2V617F inhibitors: parental Ba/F3 viability inhibitors; CellTiter-Glo ATP luminescence; inhibition, % at 5.6 µM; hit rate 1.1% among 220,000; AID 1486;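 active means inhibition above a per-campaign cutoff, the mean inhibition of all tested compounds plus 3 SD, cut at about 27% in these data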
MT stabilize HCS = stabilizes microtubules in HeLa cells; % tubulin-high responders, % at 10 µM; hit rate 0.83% among 200,000; HeLa tubulin immunostaining HCS, 24 h; share of cells brighter than vehicle mean+2SD;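 active means plate Z-score above 3 for both tubulin-high and condensed-nucleus cell shares, with cell loss under 80%, at 10 µM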;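 further: anti alpha tubulin signal scored within the nucleus-defined area of each cell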
APP 5UTR inh = APP translation inhibition; SH-SY5Y APP 5'UTR-luciferase reporter, luminescence; inhibition, % at 2 µM; hit rate 0.82% among 190,000; AID 1285;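 active means inhibition above a set limit, derived from the sample mean plus 3 SD, cut at about 45% in these data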
Ba/F3 V617F tox = reduce viability of Ba/F3 cells dependent on JAK2V617F; hit rate 1.1% among 220,000; Ba/F3 EpoR-JAK2V617F viability, ATP luminescence; AID 1446; inhibition, % at 5.6 µM;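 active means inhibition above the campaign mean plus 3 SD over all tested compounds, cut at about 24% in these data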;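 further: cytokine-independent growth of Ba/F3 cells driven by EpoR plus mutant JAK2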
IEC-6 cytotox = IEC-6 cytotoxicity, counter-screen for KLF5 inhibitors; luminescence viability; inhibition, % at 5 µM; hit rate 0.78% among 290,000; AID 1825; in the data active means inhibition above about 22%
b-catenin transl = modulators of beta-catenin nuclear translocation. HeLa beta-catenin nuclear translocation, immunofluorescence imaging. nuclear translocation activity, % at 5 µM. hit rate 0.3% among 190,000. AID 1665;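 active means nuclear translocation activity above 50% at 5 µM, with a well cell count of 50 or more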;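 further: per-cell ratio of nuclear to cytoplasmic median beta-catenin stain intensity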
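Signal – beta-catenin immunofluorescence imaging with DAPI · Test system – human HeLa cell line · Dosing – 5 µM primary single dose, 0.1% DMSO, 0.02–20 µM confirmation series · Measure – % activation, nuclear-to-cytoplasmic median beta-catenin signal ratio per cell · Incubation – 24 h compound exposure at 37°C, 5% CO2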
Hits are given with their value; n = inactive; x = no result given. In the library only some 2.2% were active in any assay of this set; here they are far more common.

SMILES	BaF3 parental	MT stabilize HCS	APP 5UTR inh	Ba/F3 V617F tox	IEC-6 cytotox	b-catenin transl
COc1ccc(-c2c(C)nn3c(N4CCC(C(=O)NCCN(C)C)CC4)cc(C)nc23)cc1OC	n	n	n	n	n	n
Cc1ccc(C=Nc2ccccc2C(=O)Nc2ccccc2)cc1	n	n	n	n	n	n
COc1ccc(CNc2ccc(C)c(C)c2)cc1	n	n	n	n	n	n
CCCCC(Nc1ncnc2ccccc12)C(=O)O (centres undefined)	n	n	n	n	n	n
Cc1nc(-c2cc(-c3nc(-c4ccc(C(F)(F)F)cc4)no3)no2)cs1	61.1	x	x	n	n	n
COc1ccc(C(=O)C[n+]2cc(-c3ccc(OC)cc3)n3c2CCCC3)cc1	64	n	n	65	n	n
CC(C)c1onc(C(=O)N2CCN(c3ccc(F)cc3)CC2)c1[N+](=O)[O-]	x	x	x	x	n	x
O=C(Nc1ccc(C(=O)O)cc1)/C(=C\C=C\c1ccccc1)NC(=O)c1ccccc1Br	x	x	x	x	n	x
Nc1ncnc2c1ncn2[C@@H]1O[C@H](CO)[C@@H](O)[C@H]1O	n	n	n	n	n	n
O=C1NC2c3ccccc3C(=O)N2c2c1cnn2-c1ccccc1 (centres undefined)	n	11.3	n	n	n	n
COc1ccccc1N1CCN(C2CCN(C(=O)COc3ccccc3)CC2)CC1	n	n	n	n	n	n
Cc1ccc(CSc2nnc(-c3ccc4c(c3)OCO4)o2)cc1	n	n	n	n	n	n
O=C(NNC(=O)C1CC1)c1ccccc1[N+](=O)[O-]	x	x	x	x	n	x
CCCCC(=O)Nc1c2c(nn1-c1cccc(C)c1C)CS(=O)(=O)C2	x	x	x	x	n	x
O=C(CCCCCn1c(=S)[nH]c2cc3c(cc2c1=O)OCO3)N1CCN(c2ccccc2)CC1	x	x	x	x	n	x
O=C(NC1CC1)c1sc2ccccc2c1Cl	x	x	x	x	n	x
CN1/C(=C\C=N\NC(=O)c2cccnc2)C(C)(C)c2ccccc21	43	n	n	38	n	n
CCN(CC)c1ccc(/C=N/NC(=O)CCC(=O)NCc2ccccc2)c(O)c1	n	n	52	n	n	n
COc1cc2c(cc1OC)C(c1ccc(N(C)C)cc1)NCC2 (centres undefined)	x	x	x	x	n	x
O=C(/C=C/c1ccc([N+](=O)[O-])cc1)N1CCN(S(=O)(=O)c2cccs2)CC1	n	x	x	n	n	n
Cc1cc2oc(=O)cc(Cn3ncc(Cl)c(Cl)c3=O)c2cc1Cl	n	n	88.0	n	n	n
CCc1noc(C)c1C(=O)NC1CC(C)(C)Cc2c1cnn2-c1ccccc1 (centres undefined)	x	x	x	x	n	x
C=CCNc1nnnc2c1sc1nc(N3CCOCC3)c3c(c12)CCCC3	n	x	x	n	n	n
COc1ccc2nc(NC(=O)CSc3nc(C)cc(=O)[nH]3)sc2c1	n	n	60	n	n	n
CCOC(=O)Nc1c(C(=O)OC)[nH]c2cc(OC)ccc12	n	36.2	n	n	n	n
SMILES	BaF3 parental	MT stabilize HCS	APP 5UTR inh	Ba/F3 V617F tox	IEC-6 cytotox	b-catenin transl
Cc1ccc(-c2nnc(SCC(N)=O)n2C)cc1	n	n	n	n	n	n
Cc1ccc(C)c(S(=O)(=O)N2CCCOC2CNC(=O)C(=O)NCc2ccc3c(c2)OCO3)c1 (centres undefined)	x	x	x	x	n	x
O=C(N/N=C/c1ccccc1O)c1cccc(C(F)(F)F)c1	n	n	54	n	n	n
CC(=O)c1ccc(N2CCN(C(=O)CCC(=O)Nc3ccc4nc(N5CCN(C)CC5)cc(C)c4c3)CC2)cc1	x	x	x	x	n	x
CCCC(=O)NC(=S)Nc1cccc(-c2nc3ncccc3o2)c1	79	n	n	n	n	n
CCn1c(SCc2nc(-c3ccccc3)no2)nnc1-c1ccco1	n	n	n	n	n	n
COC(=O)c1sccc1N/N=C/c1cccc(OC)c1O	n	n	n	n	n	n
CN(CC1CCCN(CCc2ccc(Cl)cc2)C1)C(=O)C(=O)c1ccco1 (centres undefined)	x	x	x	x	n	x
COc1ccc(/C=C(/C(=O)c2cccs2)N2C=CC=CC2=C(C#N)C#N)cc1	n	n	81.9	n	n	n
Cc1nc(/C=C/c2ccccc2)[nH]c(=O)c1-c1ccccc1	n	9.2	n	n	n	n
Cc1sc2ncnc(NCC3COc4ccccc4O3)c2c1C (centres undefined)	73.2	n	n	53.1	n	n
C/C(=N/NC(=O)COc1cc(C)ccc1C(C)C)C(=O)O	n	n	82	n	n	n
CC1(C)N=C(N)NC(Nc2ccccc2)=N1	98	n	n	94	n	n
CCOC(=O)NC(=O)C(/C=N/c1sccc1C(=O)OC)=C(\C)O	n	n	n	n	n	n
CC(C)(C)NC(=S)NC(C)(C)C	n	x	x	n	n	n
CC1(C)Cc2ccccc2C(/C(=N\Nc2cccc(Cl)c2)C(N)=O)=N1	n	n	n	n	n	n
